One may read the half-life as how long it takes for the measured level to halve. A higher half-life goes with slow decline. As usually defined, the Papp A→B is how fast a substance crosses the layer from the apical side. Broadly, the Papp B→A is the apparent permeability from the basolateral to the apical side of a cell layer. What is called logD is the decadic logarithm of the distribution of all forms, ionised or not, between an organic phase and buffer at a given pH. A high value points to higher lipophilicity. One may read the efflux ratio as the permeability from basolateral to apical divided by that in the opposite direction, in the common usage.

Results on one compound are retold here after ChEMBL document CHEMBL4052832, “Selective Inhibitors of Human Neuraminidase 3” (J Med Chem, 2018).

Data set [1] in a line: Half life in human liver microsomes at 20 uM by LC-MS analysis. Type of data set: ADME, microsome. (In general: Microsomes from liver hold many membrane-bound enzymes, among them those of drug oxidation.)
Data set [2] can be described thus: Apparent permeability from apical side to basolateral side in human Caco2 cells at 62.5 uM after 30 mins by LC-MS analysis. Type of data set: ADME, cell-based. Particulars: Caco-2. The essentials: (§1)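 Caco-2 monolayer permeation run in triplicate in the apical-to-basolateral and basolateral-to-apical directions. Compound at 62.5 μM in the donor chamber with 0.6% DMSO. Samples taken at 30 min for LC-MS. Papp = (dQ/dt)/(A × c0). Efflux ratio is Papp b→a over Papp a→b.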
For orientation: Caco-2 cells form a polarised layer with tight junctions and transporters.

Data set [3] in a line: Apparent permeability from basolateral side to apical side in human Caco2 cells at 62.5 uM after 30 mins by LC-MS analysis. Type of data set: ADME, cell-based. The following applies: Caco-2. The gist of the method:
as §1

The nature of data set [4]: Octanol-water partition coefficient, log D of compound at pH 7.4 at 10 uM after 2 hrs by LC-MS based shake flask analysis. Type of data set: physicochemical. The essentials:
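Shake-flask log D at pH 7.4. Octanol and 0.1 M Tris-HCl pH 7.4, mutually saturated. Compound at 10 μM in buffer with 0.1% DMSO, at two octanol:buffer ratios, each in triplicate.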

Data set [5] can be described thus: Kinetic solubility of compound in Tris-HCl buffer at pH 7.4 at 10 mM incubated in supersonic bath for 30 mins measured after 24 hrs by LC-MS analysis. It counts as physicochemical. The following applies: Tris-HCl buffer, pH 7.4; read-out: Kinetic_solubility. The essentials: (§2)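 Kinetic solubility. 10 mM DMSO stock diluted 1:100 into 0.1 M Tris-HCl pH 7.4, Prisma HT buffer, or 0.9% NaCl in water (final 1% DMSO). Sonicated 30 min at 25 °C, equilibrated 24 h at 25 °C, filtered (0.2 μm), diluted in MeOH and analysed by LC-MS. Single measurements.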

Data set [6] in a line: Kinetic solubility of compound in Prisma HT 6.5 buffer at pH 7.4 at 10 mM incubated in supersonic bath for 30 mins measured after 24 hrs by LC-MS analysis. Type of data set: physicochemical. The following applies: pH 6.5, in the assay text read “at pH 6.5” for “at pH 7.4”, read-out: Kinetic_solubility. The essentials:
as §2

Data set [7] in a line: Efflux ratio of apparent permeability from basolateral to apical side over apical to basolateral side of human Caco2 cells at 62.5 uM after 30 mins by LC-MS analysis. It counts as ADME, cell-based. The following applies: Caco-2. The gist of the method:
as §1

A short description of data set [8]: Kinetic solubility of compound in 0.9% NaCl at 10 mM incubated in supersonic bath for 30 mins measured after 24 hrs by LC-MS analysis. Type of data set: physicochemical. The following applies: read-out: Kinetic_solubility. The essentials:
as §2

SMILES strings stand for the structures. Converted amounts (≈) assume the structure as drawn.

For the compound `CCCCOC(=O)C1=C[C@H](O)[C@@H](NC(C)=O)[C@H]([C@H](O)[C@H](O)Cn2cc(-c3ccc(-c4ccccc4)cc3)nn2)O1`, in data set [1], the half-life at 20 µM is > 1.5 h. For the same compound, in data set [2], the Papp A→B at 0.5 h, 62.5 µM was 0.32 ×10⁻⁶ cm/s. For the same compound, in data set [3], the Papp B→A at 0.5 h, 62.5 µM stood at 2.2 ×10⁻⁶ cm/s. Moreover, in data set [4], the logD at 2 h, 10 µM came out at 3.8. Besides, the solubility kinetic at 24 h, 10000 µM in data set [5] was determined as 3.9 µg/mL (≈ 7.08 µM); in data set [6], 3.2 µg/mL (≈ 5.81 µM); in data set [8], 5 µg/mL (≈ 9.08 µM). Further, the efflux ratio at 0.5 h, 62.5 µM in data set [7] was 6.7.
